Source: ChEMBL document CHEMBL1150693, “Structures of new dammarane-type Triterpene Saponins from the flower buds of Panax notoginseng and hepatoprotective effects of principal Ginseng Saponins” (2003)

Experiments:
Type in all cases: functional
Conditions in all cases: route intraperitoneal
[1] = system: Mus musculus; assay: Hepatoprotective activity against D-galactosamine/LPS-induced liver injury in ddY mouse assessed as inhibition of serum alanine transaminase level at 100 mg/kg, ip administered 1 hr before D-galactosamine/LPS challenge by Reitman-Frankel method
In short: (§1)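 Male ddY mice (about 25-27 g) fasted 20 h; liver injury induced by i.p. D-GalN (350 mg/kg) plus LPS (10 µg/kg, Salmonella enteritidis) in saline. Test sample given i.p. 1 h before challenge. Blood taken from infraorbital venous plexus 10 h after D-GalN/LPS; sALT and sAST measured by Reitman-Frankel method (Karmen units). Mean ± SEM; one-way ANOVA with Dunnett's test.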

[2] = system: Mus musculus; assay: Hepatoprotective activity against D-galactosamine/LPS-induced liver injury in ddY mouse assessed as inhibition of serum aspartate transaminase level at 100 mg/kg, ip administered 1 hr before D-galactosamine/LPS challenge by Reitman-Frankel method; in short: as §1
[3] = system: Mus musculus; assay: Hepatoprotective activity against D-galactosamine/LPS-induced liver injury in ddY mouse assessed as inhibition of serum alanine transaminase level at 50 mg/kg, ip administered 1 hr before D-galactosamine/LPS challenge by Reitman-Frankel method; in short: as §1
[4] = system: Mus musculus; assay: Hepatoprotective activity against D-galactosamine/LPS-induced liver injury in ddY mouse assessed as inhibition of serum aspartate transaminase level at 50 mg/kg, ip administered 1 hr before D-galactosamine/LPS challenge by Reitman-Frankel method; in short: as §1
[5] = system: Mus musculus; assay: Hepatoprotective activity against D-galactosamine/LPS-induced liver injury in ddY mouse assessed as inhibition of serum alanine transaminase level at 20 mg/kg, ip administered 1 hr before D-galactosamine/LPS challenge by Reitman-Frankel method
In short: (§2)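 Male ddY mice (about 25-27 g) fasted 20 h; liver injury induced by ip D-GalN (350 mg/kg) plus LPS (10 µg/kg, Salmonella enteritidis) in saline. Sample given ip 1 h before D-GalN/LPS. Blood drawn from infraorbital venous plexus 10 h after challenge; sALT and sAST measured by Reitman-Frankel kit, in Karmen units; % inhibition reported. Means ± SEM; one-way ANOVA with Dunnett's test.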

[6] = system: Mus musculus; assay: Hepatoprotective activity against D-galactosamine/LPS-induced liver injury in ddY mouse assessed as inhibition of serum aspartate transaminase level at 20 mg/kg, ip administered 1 hr before D-galactosamine/LPS challenge by Reitman-Frankel method; in short: as §2

SMILES	inhibition in vivo at 100 mg/kg [1]	inhibition in vivo at 100 mg/kg [2]	inhibition in vivo at 50 mg/kg [3]	inhibition in vivo at 50 mg/kg [4]	inhibition in vivo at 20 mg/kg [5]	inhibition in vivo at 20 mg/kg [6]
CC(C)=CCC[C@](C)(O[C@@H]1O[C@H](CO)[C@@H](O)[C@H](O)[C@H]1O)[C@H]1CC[C@]2(C)[C@@H]1[C@H](O)C[C@@H]1[C@@]3(C)CC[C@H](O[C@@H]4O[C@H](CO)[C@@H](O)[C@H](O)[C@H]4O[C@@H]4O[C@H](CO)[C@@H](O)[C@H](O)[C@H]4O)C(C)(C)[C@@H]3CC[C@]12C [GINSENOSIDE RD]	97%	93%				
CC(C)=CCC[C@](C)(O[C@@H]1O[C@H](CO[C@@H]2O[C@@H](CO)[C@H](O)[C@H]2O)[C@@H](O)[C@H](O)[C@H]1O)[C@H]1CC[C@]2(C)[C@@H]1[C@H](O)C[C@@H]1[C@@]3(C)CC[C@H](O[C@@H]4O[C@H](CO)[C@@H](O)[C@H](O)[C@H]4O[C@@H]4O[C@H](CO)[C@@H](O)[C@H](O)[C@H]4O)C(C)(C)[C@@H]3CC[C@]12C [GINSENOSIDE RC]	89%	87%	77%	80%		
CC(C)=CCC[C@](C)(O[C@@H]1O[C@H](CO)[C@@H](O)[C@H](O)[C@H]1O)[C@H]1CC[C@]2(C)[C@@H]1[C@H](O)C[C@@H]1[C@@]3(C)CC[C@H](O)C(C)(C)[C@@H]3[C@@H](O[C@@H]3O[C@H](CO)[C@@H](O)[C@H](O)[C@H]3O[C@@H]3O[C@@H](C)[C@H](O)[C@@H](O)[C@H]3O)C[C@]12C [GINSENOSIDE RE]	92%	90%				
C[C@]12CCC(=O)C=C1CC[C@@H]1[C@@H]2[C@@H](O)C[C@@]2(C)[C@H]1CC[C@]2(O)C(=O)CO [HYDROCORTISONE]					99%	97%
CC(C)=CCC[C@](C)(O[C@@H]1O[C@H](CO[C@@H]2OC[C@@H](O)[C@H](O)[C@H]2O)[C@@H](O)[C@H](O)[C@H]1O)[C@H]1CC[C@]2(C)[C@@H]1[C@H](O)C[C@@H]1[C@@]3(C)CC[C@H](O[C@@H]4O[C@H](CO)[C@@H](O)[C@H](O)[C@H]4O[C@@H]4O[C@H](CO)[C@@H](O)[C@H](O)[C@H]4O)C(C)(C)[C@@H]3CC[C@]12C [GINSENOSIDE RB3]	91%	80%	77%	72%		
CC(C)=CCC[C@](C)(O[C@@H]1O[C@H](CO)[C@@H](O)[C@H](O)[C@H]1O)[C@H]1CC[C@]2(C)[C@@H]1[C@H](O)C[C@@H]1[C@@]3(C)CC[C@H](O)C(C)(C)[C@@H]3[C@@H](O[C@@H]3O[C@H](CO)[C@@H](O)[C@H](O)[C@H]3O[C@@H]3O[C@H](CO)[C@@H](O)[C@H](O)[C@H]3O)C[C@]12C	34%	40%				
CC(C)=CCC[C@](C)(O[C@@H]1O[C@H](CO[C@@H]2O[C@H](CO)[C@@H](O)[C@H](O)[C@H]2O)[C@@H](O)[C@H](O)[C@H]1O)[C@H]1CC[C@]2(C)[C@@H]1[C@H](O)C[C@@H]1[C@@]3(C)CC[C@H](O[C@@H]4O[C@H](CO)[C@@H](O)[C@H](O)[C@H]4O)C(C)(C)[C@@H]3CC[C@]12C [GYPENOSIDE XVII]	95%	91%				
CC(C)=CCC[C@](C)(O[C@@H]1O[C@H](CO)[C@@H](O)[C@H](O)[C@H]1O)[C@H]1CC[C@]2(C)[C@@H]1[C@H](O)C[C@@H]1[C@@]3(C)CC[C@H](O)C(C)(C)[C@@H]3[C@@H](O[C@@H]3O[C@H](CO)[C@@H](O)[C@H](O)[C@H]3O)C[C@]12C [GINSENOSIDE RG1]	30%	12%				
CC(C)=CCC[C@](C)(O)[C@H]1CC[C@]2(C)[C@@H]1[C@H](O)C[C@@H]1[C@@]3(C)CC[C@H](O)C(C)(C)[C@@H]3[C@@H](O[C@@H]3O[C@H](CO)[C@@H](O)[C@H](O)[C@H]3O)C[C@]12C [GINSENOSIDE RH1]	93%	90%				
CC(C)=CCC[C@](C)(O[C@@H]1O[C@H](CO)[C@@H](O)[C@H](O)[C@H]1O)[C@H]1CC[C@]2(C)[C@@H]1[C@H](O)C[C@@H]1[C@@]3(C)CC[C@H](O)C(C)(C)[C@@H]3[C@@H](O[C@@H]3O[C@H](CO)[C@@H](O)[C@H](O)[C@H]3O[C@@H]3OC[C@@H](O)[C@H](O)[C@H]3O)C[C@]12C [NOTOGINSENOSIDE R1]	87%	89%				
CC(C)=CCC[C@](C)(O[C@@H]1O[C@H](CO[C@@H]2O[C@H](CO)[C@@H](O)[C@H](O)[C@H]2O)[C@@H](O)[C@H](O)[C@H]1O)[C@H]1CC[C@]2(C)[C@@H]1[C@H](O)C[C@@H]1[C@@]3(C)CC[C@H](O[C@@H]4O[C@H](CO)[C@@H](O)[C@H](O)[C@H]4O[C@@H]4O[C@H](CO)[C@@H](O)[C@H](O)[C@H]4O)C(C)(C)[C@@H]3CC[C@]12C [GINSENOSIDE RB1]	33%	40%				
CC(C)=CCC[C@](C)(O[C@@H]1O[C@H](CO[C@@H]2O[C@H](CO)[C@@H](O)[C@H](O)[C@H]2O)[C@@H](O)[C@H](O)[C@H]1O)[C@H]1CC[C@]2(C)[C@@H]1[C@H](O)C[C@@H]1[C@@]3(C)CC[C@H](O)C(C)(C)[C@@H]3[C@@H](O[C@@H]3O[C@H](CO)[C@@H](O)[C@H](O)[C@H]3O)C[C@]12C [notoginsenoside-R6]	32%	44%				
